Calls of active or inactive are those of the source. No cut-off for these calls is given here.
Assays:
LN-229 [1] = assay: Inhibition of colony formation in human LN229 cells at 30 uM incubated for 4 hrs by crystal violet staining based colony counting method; assay type: functional, cell-based
How it was run: (§1)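 LN229 and PC3 cells treated for 4 h with compound (10 µM) or with etoposide (30 µM positive control), washed, trypsinized and replated at 3000 cells per 60-mm plate. Colonies grown 7–10 days, fixed and stained with 0.5% crystal violet in 70% ethanol, and counted. Reported as percent of control; four independent experiments, each in duplicate.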

PC-3 = assay: Inhibition of colony formation in human PC3 cells at 30 uM incubated for 4 hrs by crystal violet staining based colony counting method; assay type: functional, cell-based; how it was run: as §1
Jurkat = assay: Antiproliferative activity against human Jurkat cells assessed as reduction in cell viability at 10 uM incubated for 48 hrs by cell titer-glo assay; assay type: functional, cell-based
How it was run: (§2)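 Cells plated and treated 24 h later with 10 µM compound for 48 h; viable cells quantified by CellTiter-Glo ATP luminescence. Expressed as percentage of viable cells relative to untreated; mean ± SD of three independent experiments, each in triplicate.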

JeKo-1 = assay: Antiproliferative activity against human JeKo1 cells assessed as reduction in cell viability at 10 uM incubated for 48 hrs by cell titer-glo assay; assay type: functional, cell-based; how it was run: as §2
LN-229 [2] = assay: Antiproliferative activity against human LN229 cells assessed as reduction in cell viability at 10 uM incubated for 48 hrs by cell titer-glo assay; assay type: functional, cell-based; how it was run: as §2
[3] = Metal chelating activity assessed as Zn2+-compound complex formation by measuring stability constant for ZnHL in 0.15M NaCl at 298.1K by potentiometric titration analysis
How it was run: (§3)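 Glass-electrode potentiometric titration with an Ag/AgCl reference in saturated KCl. The electrode was calibrated as an [H+] probe against standardized HCl with CO₂-free NaOH, using Gran's method (pKw 13.73(1)). Range was pH 2.0–11.0, with metal and ligand at 1×10⁻³ to 5×10⁻³ M in 1:1 ratio. At least two curves per compound were merged and fitted with HYPERQUAD.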

[4] = Metal chelating activity assessed as Zn2+-compound complex formation by measuring stability constant for ZnH2L in 0.15M NaCl at 298.1K by potentiometric titration analysis
How it was run: (§4)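 Potentiometric titration at pH 2.0–11.0 with Ag/AgCl reference electrode. Glass electrode calibrated against HCl with CO2-free NaOH by Gran's method (pKw = 13.73). Metal and ligand each at 1×10⁻³ to 5×10⁻³ M, 1:1 molar ratio. At least two titration curves per compound, merged and fitted with HYPERQUAD to give stability constants.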

U-87 MG = assay: Antiproliferative activity against human U87MG cells assessed as reduction in cell viability at 10 uM incubated for 48 hrs by cell titer-glo assay; assay type: functional, cell-based; details: U-87MG ATCC; how it was run: as §2
LN-229 [5] = assay: Metal chelating activity in human LN229 cells assessed as decrease in intracellular concentration of labile zinc ions by measuring reduction in zinquin-Zn2+ complex formation incubated for 12 hrs followed by incubation with fluorophore-zinquin for 30 mins by spectrofluorometric analysis; assay type: cell-based
How it was run: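 LN229 cells were treated 12 h, trypsinized, pelleted and checked by Trypan Blue. Then 6x10⁶ cells in 1 mL PBS were loaded with Zinquin 25 μM for 30 min at 37 °C in the dark. Fluorescence was read at ex 370/em 475 nm with a 400–600 nm scan, normalized to cell number, untreated set to 100; four independent experiments.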

[6] = Metal chelating activity assessed as Zn2+-compound complex formation by measuring stability constant for ZnL in 0.15M NaCl at 298.1K by potentiometric titration analysis; how it was run: as §3
[7] = Metal chelating activity assessed as Zn2+-compound complex formation by measuring stability constant for ZnL(OH) in 0.15M NaCl at 298.1K by potentiometric titration analysis; how it was run: as §3
[8] = Metal chelating activity assessed as Zn2+-compound complex formation by measuring stability constant for ZnL(OH)2 in 0.15M NaCl at 298.1K by potentiometric titration analysis; how it was run: as §3
[9] = Metal chelating activity assessed as Zn2+-compound complex formation by measuring stability constant for ZnL(OH) using pre-Zn2+-complexed compound (ZnL) in 0.15M NaCl at 298.1K by potentiometric titration analysis; how it was run: as §3
[10] = Metal chelating activity assessed as Zn2+-compound complex formation by measuring stability constant for ZnL(OH)2 using pre-Zn2+-complexed compound (ZnL(OH)) in 0.15M NaCl at 298.1K by potentiometric titration analysis; how it was run: as §3
[11] = Metal chelating activity assessed as Zn2+-compound complex formation by measuring stability constant for ZnH2L using pre-Zn2+-complexed compound (ZnHL) in 0.15M NaCl at 298.1K by potentiometric titration analysis; how it was run: as §4
[12] = Metal chelating activity assessed as Zn2+-compound complex formation by measuring stability constant for ZnHL using pre-Zn2+-complexed compound (ZnL) in 0.15M NaCl at 298.1K by potentiometric titration analysis; how it was run: as §3
[13] = Metal chelating activity assessed as Zn2+-compound complex formation at physiological pH 7.4 by quantum mechanical studies
How it was run: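 Zn2+ complexes modelled by DFT, B3LYP, gas phase. Basis set def2-SV(P), with MDF10 Stuttgart-Dresden effective core potential for Zn and Grimme dispersion correction. Vibrational frequencies and zero-point correction computed for each minimum.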

DNA [14] = assay: Induction of DNA damage in human LN229 cells assessed as increase in gammaH2AX phosphorylation at Ser139 residue at 1 uM incubated for 4 hrs by Flow cytometry analysis; assay type: cell-based
How it was run: (§5)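 Z-138 and LN229 cells treated 4 h with 10 µM compound or 1 µM doxorubicin. Fixed in 3.7% formaldehyde on ice, permeabilized with 0.2% Triton X, stained with rabbit anti-pS139 H2A.X (1:400) and Alexa 555 secondary, then analysed by flow cytometry. Fold γH2AX fluorescence versus untreated; mean ± SD of three experiments.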

DNA [15] = assay: Induction of DNA damage in human Z138 cells assessed as increase in gammaH2AX phosphorylation at Ser139 residue at 1 uM incubated for 4 hrs by Flow cytometry analysis; assay type: cell-based; how it was run: as §5
[16] = Metal chelating activity assessed as Zn2+-compound complex formation by measuring stability constant for ZnL in 0.15M NaCl and hydroalcoholic solutions (H2O/EtOH 70:30) at 298.1K by potentiometric titration analysis; how it was run: as §3
[17] = Metal chelating activity assessed as Zn2+-compound complex formation by measuring stability constant for ZnL(OH) in 0.15M NaCl and hydroalcoholic solutions (H2O/EtOH 70:30) at 298.1K by potentiometric titration analysis; how it was run: as §3
[18] = Metal chelating activity assessed as Zn2+-compound complex formation by measuring stability constant for ZnL(OH)2 in 0.15M NaCl and hydroalcoholic solutions (H2O/EtOH 70:30) at 298.1K by potentiometric titration analysis; how it was run: as §3
[19] = Metal chelating activity assessed as Zn2+-compound complex formation by measuring stability constant for ZnL(OH) using pre-Zn2+-complexed compound (ZnL) in 0.15M NaCl and hydroalcoholic solutions (H2O/EtOH 70:30) at 298.1K by potentiometric titration analysis; how it was run: as §3
[20] = Metal chelating activity assessed as Zn2+-compound complex formation by measuring stability constant for ZnL(OH)2 using pre-Zn2+-complexed compound (ZnL(OH)) in 0.15M NaCl and hydroalcoholic solutions (H2O/EtOH 70:30) at 298.1K by potentiometric titration analysis; how it was run: as §3
[21] = Metal chelating activity assessed as Zn2+-compound complex formation by measuring stability constant for ZnH2L2 in 0.15M NaCl and hydroalcoholic solutions (H2O/EtOH 70:30) at 298.1K by potentiometric titration analysis; how it was run: as §4
Fibroblast = assay: Cytotoxicity against human Fibroblast assessed as reduction in cell viability incubated for 48 hrs by cell titer-glo assay; assay type: cell-based
How it was run: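 Dose-response: cells plated, treated 24 h later for 48 h, then ATP measured by CellTiter-Glo luminescence. IC50 given as mean ± SD from three independent experiments, each in triplicate. Fibroblasts came from individuals. Cells were kept in RPMI or DMEM with 10% heat-inactivated FBS and penicillin/streptomycin at 37 °C, 5% CO2.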

Compound	log K [6]	log K [7]	log K [8]	log K [9]	log K [10]	Activity [13]	Activity (Jurkat)	Activity (JeKo-1)	Activity (LN-229 [2])	Activity (U-87 MG)	Activity (LN-229 [5])	other results
COc1cc([C@@H]2c3cc4c(cc3[C@@H](O[C@@H]3O[C@@H]5CO[C@@H](C)O[C@H]5[C@H](O)[C@H]3O)[C@H]3COC(=O)[C@H]23)OCO4)cc(OC)c1O												inhibition (LN-229 [1]): Active; inhibition (PC-3): Active
O=S(=O)(c1cccc2cccnc12)N(CCNCc1ccccn1)CCNCc1ccccn1							Active	Active	Active			
CN(C)c1cccc2c(S(=O)(=O)N(CCNCc3ccccn3)CCNCc3ccccn3)cccc12	8.38	-1.17	-11.5	-9.55	-10.4	Active	Active	Active	Active	Active	inactive	log K [3]: 13; log K [4]: 17.5; log K [11]: 4.5; log K [12]: 4.61
COc1cccc2c1C(=O)c1c(O)c3c(c(O)c1C2=O)C[C@@](O)(C(=O)CO)C[C@@H]3O[C@H]1C[C@H](N)[C@H](O)[C@H](C)O1												Activity (DNA [14]): Active; Activity (DNA [15]): Active
CN(CCNCc1ccncc1)CCNCc1ccncc1							inactive	inactive	inactive	inactive	inactive	log K [16]: 6.57; log K [17]: -2.6; log K [18]: -12.3; log K [19]: -9.17; log K [20]: -9.68; log K [21]: 24.3
c1ccc(CN(CCN(Cc2ccccn2)Cc2ccccn2)Cc2ccccn2)nc1												IC50 (Fibroblast): 6.7 µM

The next lines start with results.

log K [6]	log K [7]	log K [8]	log K [9]	log K [10]	Activity [13]	Compound	Activity (Jurkat)	Activity (JeKo-1)	Activity (LN-229 [2])	Activity (U-87 MG)	Activity (LN-229 [5])	other results
4.72	-4.22	-12.9	-8.99	-8.67	60.7%	c1ccc2cc(CN(CCNCc3ccncc3)CCNCc3ccncc3)ccc2c1	inactive	inactive	inactive	inactive	inactive	
					Active	O=C(NCCN(CCNC(=O)c1ccccn1)Cc1ccc2ccccc2c1)c1ccccn1					inactive	
6.04	-2.56	-12.1	-8.6	-9.54	63.4%	c1cncc(CNCCN(CCNCc2cccnc2)Cc2ccc3ccccc3c2)c1	inactive	inactive	inactive	inactive	inactive	log K [3]: 14.1
7.53	-1.48	-11.8	-10	-10.3		O=S(=O)(c1cccc2ccccc12)N(CCNCc1ccccn1)CCNCc1ccccn1	Active	Active	Active	Active	inactive	

Source: ChEMBL document CHEMBL4376884, “Toward a Rational Design of Polyamine-Based Zinc-Chelating Agents for Cancer Therapies” (J Med Chem, 2020)
